Measured values published in ChEMBL document CHEMBL1255196, “Radiosensitization of cancer cells by hydroxychalcones” (2010).
Calls of active or inactive are those of the source. The rule behind the calls is not given here.

Experiments:
[1] = tested on: Nucleic Acid; assay: Induction of Hsf1 DNA binding affinity in human HT-29 cells at 8 uM after 2 hrs; format: cell-based
Summary of the method: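 HT-29 cells were incubated with drug for 2 hr at 37°C (30 min is also stated for the treatment) and nuclear protein was extracted. Gel shift assay used a 32P-labelled rat Hsp70 heat shock element oligomer. Hsf1 identity was confirmed by antibody supershift.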

[2] = tested on: HT-29; assay: Phototoxicity against human HT-29 cells irradiated with 2 Gy/min; format: functional, cell-based
[3] = tested on: HT-29; assay: Phototoxicity against human HT-29 cells at 10 uM irradiated with 4 Gy/min; format: functional, cell-based
[4] = tested on: HT-29; assay: Phototoxicity against human HT-29 cells assessed as polyploidy formation at 10 uM irradiated with 4 Gy/min; format: functional, cell-based
Summary of the method: (§1)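 They were fixed by adding cold 70% ethanol, washed in PBS, and stained with propidium iodide plus RNase for 30-45 min at 37°C. Flow cytometry scored polyploidy and sub-G0 cells 48 hr after irradiation.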

[5] = tested on: HT-29; assay: Cell cycle arrest in photoirradiated human HT-29 cells assessed as accumulation at subG0 phase after 48 hrs; format: functional, cell-based; summary of the method: as §1
[6] = tested on: HT-29; assay: Cytotoxicity against human HT-29 cells assessed as plating efficiency at 25 uM; format: functional
Summary of the method: (§2)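 Colony formation assay of HT-29 cells exposed to drug or DMSO for 2 hr. Plating efficiency defined non-toxic concentrations, meaning plating efficiency above 80%. After 10 to 14 days colonies were fixed in 3:1 methanol/acetic acid for 15 min, stained with 0.5% crystal violet in methanol for 15 min, and counted to give percent survival.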

[7] = tested on: HT-29; assay: Induction in heat-induced cell killing in human HT-29 cells; format: functional, cell-based
Summary of the method: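 HT-29 cells were treated with drug or DMSO and heated at 41°C for 2 hr. Medium was then replaced and cells grown 10-14 days. Colonies were stained and counted. Four flasks per condition.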

[8] = tested on: HT-29; assay: Cytotoxicity against human HT-29 cells assessed as plating efficiency at 10 uM; format: functional; summary of the method: as §2

SMILES	Activity [1]	Activity [2]	Activity [3]	Activity [4]	Activity [5]	Activity [6]	Activity [7]	Activity [8]
O=C(/C=C/c1ccccc1)c1cc(O)ccc1O	Active	Dose-dependent effect	Active	Active	Active	>80%		
O=C(/C=C/c1ccccc1O)c1ccccc1O	Active		Active				Active	>80%
